# Active and inactive are the calls of the source. No cut-off for these calls is given here.
# Columns and labels:
# [1] = Plasma clearance in Sprague-Dawley rat at 10 mg/kg, po and 2 mg/kg, iv; format: ADME, organism-based
# In short: (§1)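 PK in Sprague-Dawley rats (iv solution in DMSO via an indwelling jugular cannula, or oral suspension in aqueous methylcellulose/Methocel) and beagle dogs (iv and oral given crossover, same vehicles). Plasma levels by LC-MS. F from oral versus iv dose-normalized AUC. Average of at least two animals; rat values within 25% of the mean.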
# [2] = test system: Human immunodeficiency virus; experiment: Antiviral activity against wild type Human immunodeficiency virus assessed as inhibition of viral replication; format: functional, organism-based
# [3] = test system: Human immunodeficiency virus; experiment: Antiviral activity against Human immunodeficiency virus expressing reverse transcriptase Y181C mutant infected in human MT4 cells by p24 antigen assay in the presence of 10% FBS; format: functional; details: Human immunodeficiency virus 1, MT4; read-out: CIC95
# In short: (§2)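 Antiviral spread assay in MT-4 human T-lymphoid cells kept in RPMI 1640 with 10% FBS. Value is the CIC95, the concentration inhibiting virus replication by >95%. Reported as the geometric mean of at least two determinations, all within 2-fold of the mean. Cytotoxicity was checked up to the assay upper limit of 8.3 μM.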
# Rattus norvegicus = experiment: Dose normalised AUC in Sprague-Dawley rat at 10 mg/kg, po by LC-MS analysis; format: ADME, organism-based; design: dose 10 mg/kg, route oral; details: in vivo; in short: as §1
# [4] = Half life in Beagle dog at 2 mg/kg, po and 1 mg/kg, iv; format: ADME, organism-based, Canis lupus familiaris; details: in vivo; in short: as §1
# [5] = test system: Human immunodeficiency virus; experiment: Antiviral activity against Human immunodeficiency virus expressing wild type reverse transcriptase infected in human MT4 cells by p24 antigen assay in the presence of 10% FBS; format: functional; details: Human immunodeficiency virus 1, MT4; read-out: CIC95
# In short: (§3)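 MT-4 human T-lymphoid cells in RPMI 1640 with either 10% FBS or 50% NHS; CIC95 taken as the concentration inhibiting virus spread/replication by >95%. Geometric mean of at least two determinations, individual values within 2-fold; SEM given when ≥3 determinations.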
# [6] = Bioavailability in Beagle dog at 2 mg/kg, po and 1 mg/kg, iv; format: ADME, organism-based, Canis lupus familiaris; details: in vivo; in short: as §1
# [7] = test system: Human immunodeficiency virus; experiment: Antiviral activity against Human immunodeficiency virus harboring reverse transcriptase G190S mutant assessed as inhibition of viral replication; format: functional, organism-based
# In short: (§4)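 Phenosense cell culture assay against a panel of clinically derived RT mutant viruses in the presence of 10% FBS. IC50 is the compound concentration blocking 50% of viral replication. Each value is the average of two determinations.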
# [8] = test system: Human immunodeficiency virus; experiment: Antiviral activity against Human immunodeficiency virus expressing wild type reverse transcriptase infected in human MT4 cells by p24 antigen assay in the presence of 50% normal human serum; format: functional; details: Human immunodeficiency virus 1, MT4; read-out: CIC95; in short: as §3
# [9] = test system: Human immunodeficiency virus; experiment: Antiviral activity against Human immunodeficiency virus harboring reverse transcriptase K101E/G190A double mutant assessed as inhibition of viral replication; format: functional, organism-based; in short: as §4
# [10] = test system: Human immunodeficiency virus; experiment: Antiviral activity against Human immunodeficiency virus harboring reverse transcriptase K101E/Y181C/G190A triple mutant assessed as inhibition of viral replication; format: functional, organism-based; in short: as §4
# [11] = Volume of distribution in Sprague-Dawley rat at 10 mg/kg, po and 2 mg/kg, iv; format: ADME, organism-based; details: in vivo; in short: as §1
# [12] = test system: Human immunodeficiency virus; experiment: Antiviral activity against multidrug-resistant Human immunodeficiency virus assessed as inhibition of viral replication; format: functional, organism-based; in short: as §4
# [13] = target: Human immunodeficiency virus type 1 reverse transcriptase (Human immunodeficiency virus 1, UniProt Q72547, K103N); experiment: Inhibition of Human immunodeficiency virus reverse transcriptase K103N mutant by SPA assay
# In short: (§5)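 Recombinant HIV-1 RT polymerase scintillation proximity assay run with mutant enzyme, reported as Ki (nM). Values are geometric means of at least two determinations, each within 2-fold of the mean; SEM is given where there were ≥3 determinations.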
# [14] = test system: Human immunodeficiency virus; experiment: Antiviral activity against Human immunodeficiency virus harboring reverse transcriptase K103N mutant assessed as inhibition of viral replication; format: functional, organism-based; in short: as §4
# [15] = test system: Human immunodeficiency virus; experiment: Antiviral activity against Human immunodeficiency virus harboring reverse transcriptase V106A/G190A/F227L triple mutant assessed as inhibition of viral replication; format: functional, organism-based; in short: as §4
# [16] = test system: Human immunodeficiency virus; experiment: Antiviral activity against Human immunodeficiency virus expressing reverse transcriptase K103N mutant infected in human MT4 cells by p24 antigen assay in the presence of 10% FBS; format: functional; details: Human immunodeficiency virus 1, MT4; read-out: CIC95; in short: as §2
# [17] = test system: Human immunodeficiency virus; experiment: Antiviral activity against Human immunodeficiency virus harboring reverse transcriptase L100l/K103N/P225P/H triple mutant assessed as inhibition of viral replication; format: functional, organism-based; in short: as §4
# [18] = test system: Human immunodeficiency virus; experiment: Antiviral activity against Human immunodeficiency virus harboring reverse transcriptase L100l mutant assessed as inhibition of viral replication; format: functional, organism-based; in short: as §4
# [19] = Inhibition of Human immunodeficiency virus reverse transcriptase by SPA assay
# [20] = test system: Human immunodeficiency virus; experiment: Antiviral activity against Human immunodeficiency virus harboring reverse transcriptase G190A mutant assessed as inhibition of viral replication; format: functional, organism-based; in short: as §4
# [21] = test system: Human immunodeficiency virus; experiment: Antiviral activity against Human immunodeficiency virus harboring reverse transcriptase Y188L mutant assessed as inhibition of viral replication; format: functional, organism-based; in short: as §4
# [22] = Solubility of the compound in water at pH 2; format: physicochemical
# In short: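 Water solubility of the solid compound measured at pH 2 and at pH 7.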
# [23] = Plasma clearance in Beagle dog at 2 mg/kg, po and 1 mg/kg, iv; format: ADME, organism-based, Canis lupus familiaris; in short: as §1
# [24] = Half life in Sprague-Dawley rat at 10 mg/kg, po and 2 mg/kg, iv; format: ADME, organism-based; details: in vivo; in short: as §1
# [25] = test system: Human immunodeficiency virus; experiment: Antiviral activity against Human immunodeficiency virus harboring reverse transcriptase Y181C mutant assessed as inhibition of viral replication; format: functional, organism-based; in short: as §4
# [26] = test system: Human immunodeficiency virus; experiment: Antiviral activity against Human immunodeficiency virus harboring reverse transcriptase K103N/P225H double mutant assessed as inhibition of viral replication; format: functional, organism-based; in short: as §4
# MT4 = experiment: Cytotoxicity against human MT4 cells up to 8.3 uM; format: cell-based
# In short: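 MT-4 cells in RPMI 1640 with 10% FBS or 50% NHS, run alongside the antiviral CIC95 assay; cytotoxicity checked up to the assay upper limit of 8.3 μM.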
# [27] = test system: Human immunodeficiency virus; experiment: Antiviral activity against Human immunodeficiency virus harboring reverse transcriptase K103N/Y181C/G190A triple mutant assessed as inhibition of viral replication; format: functional, organism-based; in short: as §4
# [28] = target: Human immunodeficiency virus type 1 reverse transcriptase (Human immunodeficiency virus 1, UniProt Q72547, Y181C); experiment: Inhibition of Human immunodeficiency virus reverse transcriptase Y181C mutant by SPA assay; in short: as §5
# [29] = Bioavailability in Sprague-Dawley rat at 10 mg/kg, po and 2 mg/kg, iv; format: ADME, organism-based; details: in vivo; in short: as §1
# [30] = Volume of distribution in Beagle dog at 2 mg/kg, po and 1 mg/kg, iv; format: ADME, organism-based, Canis lupus familiaris; details: in vivo; in short: as §1
# Canis familiaris [31] = experiment: Dose normalised AUC in Beagle dog at 2 mg/kg, po by LC-MS analysis; format: ADME, organism-based, Canis lupus familiaris; design: dose 2 mg/kg, route oral; details: in vivo; in short: as §1
# [32] = Volume of distribution in Beagle dog at 0.125 mg/kg, iv; format: ADME, organism-based, Canis lupus familiaris; design: dose 0.125 mg/kg, route intravenous; details: in vivo; in short: as §1
# [33] = Plasma clearance in Beagle dog at 0.125 mg/kg, iv; format: ADME, organism-based, Canis lupus familiaris; design: dose 0.125 mg/kg, route intravenous; in short: as §1
# [34] = Half life in Beagle dog at 0.125 mg/kg, iv; format: ADME, organism-based, Canis lupus familiaris; design: dose 0.125 mg/kg, route intravenous; details: in vivo; in short: as §1
# Canis familiaris [35] = experiment: Dose normalised AUC in Beagle dog at 10 mg/kg, po by LC-MS analysis; format: ADME, organism-based, Canis lupus familiaris; design: dose 10 mg/kg, route oral; details: in vivo; in short: as §1
# [36] = Bioavailability in Beagle dog at 1 mg/kg, po and 0.25 mg/kg, iv; format: ADME, organism-based, Canis lupus familiaris; details: in vivo; in short: as §1
# Canis familiaris [37] = experiment: Dose normalised AUC in Beagle dog at 1 mg/kg, po by LC-MS analysis; format: ADME, organism-based, Canis lupus familiaris; design: dose 1 mg/kg, route oral; details: in vivo; in short: as §1
SMILES,clearance [1],inhibition [2],IC95 [3],AUC/dose (Rattus norvegicus),IC95 [5],inhibition [7],IC95 [8],inhibition [9],inhibition [10],Vd [11],inhibition [12],Ki [13],inhibition [14],inhibition [15],IC95 [16],inhibition [17],Ki [19],Activity (MT4),Ki [28],bioavailability [29],further results
N#Cc1cc(Cl)cc(Oc2c(Cl)ccc3c2cnn3Cc2n[nH]c3ncccc23)c1 [MK-6186],18 mL/min/kg,Active,58 nM,1.6 µM·h,11 nM,Active,64 nM,Active,Active,10.5 L/kg,Active,0.58 nM,Active,inactive,15 nM,Active,0.34 nM,Non-toxic,0.6 nM,76%,half-life [4]: 12.8 h; bioavailability [6]: 48%; inhibition [18]: Active; inhibition [20]: Active; inhibition [21]: inactive; solubility [22]: < 0.1 µg/mL; clearance [23]: 6.1 mL/min/kg; half-life [24]: 7.6 h; inhibition [25]: Active; inhibition [26]: Active; inhibition [27]: Active; Vd [30]: 6 L/kg; AUC/dose (Canis familiaris [31]): 2.3 µM·h
N#Cc1cc(Cl)cc(Oc2c(Cl)ccc3c2nnn3Cc2n[nH]c3ncccc23)c1,14 mL/min/kg,Active,18 nM,0.18 µM·h,4.3 nM,Active,23 nM,Active,Active,5.5 L/kg,Active,0.43 nM,Active,inactive,3.8 nM,Active,0.24 nM,Non-toxic,0.44 nM,7.3%,half-life [4]: 11.3 h; bioavailability [6]: 9.5%; inhibition [18]: Active; inhibition [20]: Active; inhibition [21]: inactive; solubility [22]: < 0.1 µg/mL; clearance [23]: 1.6 mL/min/kg; half-life [24]: 4.8 h; inhibition [25]: Active; inhibition [26]: Active; inhibition [27]: Active; Vd [30]: 1.3 L/kg; AUC/dose (Canis familiaris [31]): 0.45 µM·h
N#Cc1cc(Cl)cc(Oc2c(Cl)ccc3c2nnn3Cc2n[nH]c3nc(N)ccc23)c1,11.9 mL/min/kg,,37 nM,0.02 µM·h,3 nM,,36 nM,,,4.4 L/kg,,0.94 nM,,,5.8 nM,,1.1 nM,Non-toxic,1.2 nM,< 1%,Vd [32]: 0.65 L/kg; half-life [24]: 4.7 h; clearance [33]: 2.2 mL/min/kg; half-life [34]: 12.8 h
N#Cc1cc(Cl)cc(Oc2cc(OCc3n[nH]c4nc(N)ccc34)ccc2Cl)c1,,Active,27 nM,2.3 µM·h,4.9 nM,Active,26 nM,Active,Active,,Active,,Active,inactive,12 nM,Active,0.2 nM,Non-toxic,,,AUC/dose (Canis familiaris [35]): 3.1 µM·h; inhibition [18]: Active; inhibition [20]: Active; inhibition [21]: inactive; inhibition [25]: Active; inhibition [26]: Active; inhibition [27]: Active
N#Cc1cc(Cl)cc(Oc2cc(OCc3n[nH]c4ncccc34)ccc2Cl)c1,,,22 nM,0.1 µM·h,10 nM,,52 nM,,,,,0.22 nM,,,15 nM,,0.12 nM,Non-toxic,0.23 nM,7.5%,bioavailability [36]: 3%; AUC/dose (Canis familiaris [37]): 0.14 µM·h; solubility [22]: < 0.1 µg/mL

# — ChEMBL document CHEMBL1938372, “Design and synthesis of conformationally constrained inhibitors of non-nucleoside reverse transcriptase” (J Med Chem, 2011)
